According to the RNAGym collection of RNA variant scans (doi:10.1038/s41586-018-0170-7):

B1: tRNA (parent)
chain: GUUCCGUUGGCGUAAUGGUAACGCGUCUCCCUCCUAAGGAGAAGACUGCGGGUUCGAGUCCCGUACGGAACG

Variants of: B1
Experiment: yeast fitness, log relative to wild type (ln ratio); higher = fitter; tRNA-Arg(CCU), competitive growth, 37 C, 1 M NaCl
Procedure, shortened: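 Fitness is the natural log of a genotype's generation count divided by that of the wild type. A combinatorial library of tRNA-Arg(CCU) variants sat on a HIS3 centromeric plasmid in BY4742 lacking the chromosomal gene, from two independent transformations. Pools grew 4 generations in SC-HIS at 30 °C, then ~6.5 generations (~26.5 h) in SC-HIS 1M NaCl at 37 °C, with three outputs per input. Generations came from OD-scaled log2 output/input frequency, inverse-variance weighted across replicates, with variants counted by 125 bp paired-end Illumina sequencing.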

Variant	yeast fitness (ln)
G1A C27U A43C C66U A70G C71U	-0.32
G1A C46U A69G	-0.238
G1A G6A C27U A69G A70U C71U	-0.504
U2C G6A A43C C46U C66U A69G A70G	-0.00874
G1A C27U	-0.105
C27U C46U C66U A69G A70U	-0.104
U2C G6U C66A C71U	-0.294
U2G G6A C27U C46U C66U A70G	-0.364
G6U A69G C71U	-0.233
G6A A43C C46U A69G A70G C71U	-0.241
G6U C66A A69G C71U	-0.0488
U2C G6A C66U A69G	-0.271
G1A G6U C27U C66A A70U	-0.407
U2G C27U A43C C46U A70U	-0.00371
G1A U2C A43C C66U A69G A70G C71U	-0.287
G6U C27U A43C C66A A69G A70G	-0.453
G1A C27U A43C C46U C66A	-0.103
G6A C46U C71U	-0.359
G1A U2C C46U A70U	-0.0782
U2G G6A C27U C66U A69G C71U	-0.409
U2G G6A C46U A69G A70U C71U	-0.272
G1A C27U A43C C66A A70G C71U	-0.35
G1A U2C G6A C27U A43C C66U A70G	-0.3
G1A U2C G6U A43C A70U	-0.153

Variant	yeast fitness (ln)
G1A U2C A69G C71U	-0.17
G1A G6U C27U C46U	-0.207
U2G G6A A70G	-0.114
G1A U2C C27U C46U C66A A70G C71U	-0.262
G1A U2G G6U A43C C46U C66U A69G A70G	-0.365
G1A U2G G6A C27U C66U A69G A70G	-0.431
C66U	-0.017
U2G G6U A43C C46U A69G A70G	-0.183
U2C G6U C27U A70U C71U	-0.136
G1A U2C C27U A70G C71U	-0.0348
G1A U2C G6U C27U A43C C71U	-0.263
G6U C27U A43C A69G C71U	-0.384
G6U C27U A43C C66A A70G C71U	-0.217
G6U C27U A43C C66U A69G A70U C71U	-0.341
G1A U2G G6U C27U A43C C46U A70G	-0.387
G6A A43C C46U A69G A70G	-0.216
U2G G6A C66U C71U	-0.134
U2C G6U A43C C66A	-0.135
U2G C27U A43C C66A A70G	-0.179
G1A U2G G6U C27U A43C A70G	-0.419
U2G G6U C46U A70G	-0.104
U2G G6U A43C C66A A69G A70G C71U	-0.315
G1A U2G G6A C27U A43C A70G	-0.381
G6A C46U C66A A69G A70G	-0.148

Variant	yeast fitness (ln)
G1A U2C G6U A43C A70G C71U	-0.198
G1A C27U C66U A70G	-0.176
C46U C66U A70G C71U	-0.0752
U2G G6A A43C C46U A70G C71U	-0.209
G1A G6A C27U C66U A70G	-0.187
U2G A70G	-0.0201
U2G G6A A43C C46U C66A A70U	-0.0808
U2G G6U A43C C46U C66A A69G A70U C71U	-0.313
G1A U2C C46U A69G C71U	-0.134
G1A G6A C27U A43C C46U C66U A70G C71U	-0.338
G6A C27U A43C A69G A70G	-0.264
U2G G6U C27U A43C C46U A69G C71U	-0.336
G1A U2C C27U C46U A69G A70U	-0.0465
U2G C46U C66U A69G A70G C71U	-0.114
G1A A43C C66A A70U C71U	-0.321
G1A G6U C27U C46U C66U A70G	-0.234
U2G G6A A43C	-0.0921
G1A U2C G6U A69G A70U	-0.152
U2C C27U A70G	-0.0415
U2G A43C C46U A69G C71U	-0.107
G1A U2C G6A C27U A70U	-0.0756
C27U A43C C66A A70G	-0.135
G1A A70G	-0.204
U2C G6A C27U A43C C46U C66A A69G A70G C71U	-0.19

Variant	yeast fitness (ln)
G1A U2C C27U A70U C71U	-0.288
G6U C27U C46U C66U A70U C71U	-0.336
G6U C27U C46U C66U A69G A70U C71U	-0.51
G1A U2G A43C C46U C66U	-0.116
G1A U2G C27U A43C A69G A70G	-0.263
G1A U2G G6U A43C A70U C71U	-0.41
U2G G6A C27U C46U	-0.0462
G1A C46U A69G C71U	-0.00219
G1A U2G G6U C27U A70U	-0.265
U2C C27U A69G A70G	-0.0516
U2C C46U C66A A70G C71U	-0.168
G1A U2G G6U C27U C46U A69G A70U C71U	-0.43
G1A U2C C27U A43C A70G	-0.0774
U2G G6U C27U C46U C66U A70G C71U	-0.261
U2G G6U C27U C66U A69G A70U	-0.276
U2C G6U C46U C66A A69G A70G C71U	-0.0159
G6U C27U C66U A70U C71U	-0.36
U2C A43C C46U A70G	-0.00469
G1A U2C C27U A43C A69G A70G	-0.275
G6A A43C C46U C71U	-0.117
A43C C66U A70U	-0.105
G1A U2G C27U C46U A69G A70G	-0.21
U2C G6A C66U A69G A70G C71U	-0.0248
G6A A70G	-0.194

Variant	yeast fitness (ln)
U2G C27U C46U C66U A70G C71U	-0.175
G1A U2C G6U C27U C46U C66U A70U	-0.128
U2C G6U C27U A43C C66U A70U	-0.156
U2G G6U A43C A70U	-0.151
G1A U2C G6U C66A A69G A70G C71U	-0.0278
G1A U2G G6A C27U C46U C66A C71U	-0.179
G1A U2G C27U C46U C66U A69G A70U C71U	-0.429
U2G A43C C46U A69G A70U	-0.00112
G1A U2G G6U C27U C66A A69G A70U C71U	-0.404
G1A C27U C46U C66A	-0.151
U2C G6A C46U C66U	0.00338
G1A U2G G6U C46U C66U	-0.14
A69G A70U C71U	-0.162
U2C G6U C66A A70U C71U	-0.105
U2G G6U	-0.0233
G1A U2G C27U C46U C66U A70U C71U	-0.434
G1A U2G G6U C46U C66U A70G C71U	-0.216
G1A G6A C27U A43C C46U A69G C71U	-0.268
U2G C46U C66U A70U	-0.00424
G1A G6U A69G A70U C71U	-0.407
G1A G6U A43C A70U C71U	-0.303
U2G G6U C27U C66U A69G	-0.275
G1A U2G C27U A43C C46U C66U C71U	-0.277
G1A U2C G6A C27U A43C C46U	-0.0401

Variant	yeast fitness (ln)
U2C G6U A43C C46U C66A A70U C71U	-0.153
G6A	-0.0301
G1A A43C C46U C66A A70U C71U	-0.189
U2C G6U C27U A43C C46U C66U A70U C71U	-0.317
C66U A70G C71U	-0.0554
G6U A43C C66U A70U	-0.301
U2G A43C C66U A69G A70U	-0.307
G1A U2G G6U C27U A70G C71U	-0.326
U2G G6U C46U A69G A70U C71U	-0.311
G1A G6U C27U A43C	-0.258
U2G G6U C27U C66A A70G C71U	-0.239
U2G A43C C46U C66A	-0.101
U2G A43C C46U A69G A70G C71U	-0.12
U2G C27U A43C A69G A70U	-0.267
U2G G6A C27U C66U A70U	-0.0165
G6U C46U A69G A70G C71U	-0.253
G6U A43C C46U C71U	-0.193
U2G G6U C27U A43C C46U C66A	-0.0517
U2C G6U A43C C66U A69G A70U	-0.231
G1A U2C C66U A70U	-0.0937
G1A C27U A43C C46U C66U A69G C71U	-0.361
G1A U2G G6A C27U C66U A69G A70G C71U	-0.402
G6U A43C A69G A70G C71U	-0.327
G1A C27U A43C C46U C66A A70G	-0.248

Variant	yeast fitness (ln)
U2G G6U C27U A43C A69G A70G C71U	-0.35
U2G G6A A43C C46U A69G A70U	-0.123
A43C C46U C66A A70G	0.00409
U2C G6A C46U C66U A70G C71U	-0.00476
G1A C66A A69G A70G C71U	-0.158
U2G C27U A43C C66U A70U	-0.205
G6U C27U A69G C71U	-0.342
G1A U2G A43C C66U A70G C71U	-0.22
G6U C27U C66A A69G A70U	-0.213
G6A C27U A43C C66U A69G A70G C71U	-0.371
U2G C27U C66A A69G A70G	-0.15
C27U A43C C66U A69G A70G C71U	-0.318
G6A A69G A70G	-0.0849
U2G G6A C27U A43C A70G	-0.186
G1A U2G A43C C46U A70U C71U	-0.00171
U2C G6A C27U A43C C66U	-0.179
U2C G6A C27U C46U C66A A70U C71U	-0.172
A43C A69G A70U	-0.0328
U2C C27U C46U A69G A70U	-0.198
U2C G6U A43C A69G A70U	-0.152
G6A C27U A69G C71U	-0.243
G1A U2G G6A C27U A69G A70G	-0.428
C46U C66A A70U C71U	-0.022
